Test results as given in ChEMBL document CHEMBL1131438, “Inactivation of O6-alkylguanine-DNA alkyltransferase. 1. Novel O6-(hetarylmethyl)guanines having basic rings in the side chain” (J Med Chem, 1998).

Molecular target: T1, Methylated-DNA--protein-cysteine methyltransferase (Homo sapiens, UniProt P16455)
T1 sequence (P16455 whole entry): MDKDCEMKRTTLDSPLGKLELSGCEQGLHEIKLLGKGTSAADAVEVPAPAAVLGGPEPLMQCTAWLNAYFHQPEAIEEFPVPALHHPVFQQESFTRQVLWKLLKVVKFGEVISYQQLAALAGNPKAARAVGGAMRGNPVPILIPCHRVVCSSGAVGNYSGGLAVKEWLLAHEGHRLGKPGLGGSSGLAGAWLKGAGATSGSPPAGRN
Test: O6-Alkylguanine-DNA Alkyltransferase-Inactivating Activity (Concentration of inactivator required to produce 50% reduction in alkyltransferase activity)
Summary of the method: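 Pure recombinant human ATase (50–60 fmol, titrated so ATase is limiting) preincubated 1 h at 37 °C with varying inactivator in 200 µL buffer (50 mM Tris-HCl pH 8.3, 3 mM DTT, 1 mM EDTA, 1 mg/mL BSA) plus 10 µg calf thymus DNA. Then 3H-methylated DNA substrate (4 µg DNA, 100 fmol O6-methylguanine) added, 1 h at 37 °C. After acid hydrolysis, 3H-methylated protein counted by scintillation. Duplicates, experiments repeated several times.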

Question: With `NC1=Nc2nc[nH]c2C(OCc2ccc(Cl)nc2)N1` (stereo not given) as the molecule, how does the IC50 read?
Answer: 200 nM

Question: With `NC1=Nc2nc[nH]c2C(OCc2cccnc2)N1` (stereo not given) as the molecule, how does the IC50 read?
Answer: 430 nM

Question: With `NC1=Nc2nc[nH]c2C(OCc2cnsc2)N1` (stereo not given) as the molecule, how does the IC50 read?
Answer: 70 nM

Question: Which IC50 does the source give for `NC1=Nc2nc[nH]c2C(OCc2cnc3c(c2)OCO3)N1` (stereo not given) here?
Answer: 230 nM

Question: With `NC1=NC(OCc2ccnc(Cl)c2)c2[nH]cnc2N1` (stereo not given) as the molecule, how does the IC50 read?
Answer: 40 nM

Question: For `NC1=Nc2nc[nH]c2C(OCc2ccco2)N1` (stereo not given), which IC50 is on record?
Answer: 80 nM

Question: Which IC50 does the source give for `NC1=Nc2nc[nH]c2C(OCc2ccncc2)N1` (stereo not given) here?
Answer: 130 nM

Question: For `NC1=Nc2nc[nH]c2C(OCc2cnco2)N1` (stereo not given), which IC50 is on record?
Answer: 350 nM

Question: For `NC1=NC(OCc2cccs2)c2[nH]cnc2N1` (stereo not given), which IC50 is on record?
Answer: 18 nM

Question: Which IC50 does the source give for `NC1=NC(OCc2cncc(Br)c2)c2[nH]cnc2N1` (stereo not given) here?
Answer: 250 nM

Question: For `NC1=NC(OCc2ccc[n+]([O-])c2)c2[nH]cnc2N1` (stereo not given), which IC50 is on record?
Answer: 1400 nM

Question: Which IC50 does the source give for `Cn1cncc1COC1N=C(N)Nc2[nH]cnc21` (stereo not given) here?
Answer: 8500 nM

Question: With `NC1=NC(OCc2cncs2)c2[nH]cnc2N1` (stereo not given) as the molecule, how does the IC50 read?
Answer: 33 nM

Question: With `NC1=Nc2nc[nH]c2C(OCc2ccc(Br)s2)N1` (stereo not given) as the molecule, how does the IC50 read?
Answer: 5 nM

Tested on: not listed separately
Test: In vitro half-life at 37 degree Centigrade in phosphate-buffered saline(PBS; pH =7-7.2)
Format: ADME

Question: With `NC1=Nc2nc[nH]c2C(OCc2ccc(Cl)nc2)N1` (stereo not given) as the molecule, how does the half-life read?
Answer: > 48 h

Question: For `NC1=Nc2nc[nH]c2C(OCc2cccnc2)N1` (stereo not given), which half-life is on record?
Answer: > 48 h

Question: Which half-life does the source give for `NC1=Nc2nc[nH]c2C(OCc2cnsc2)N1` (stereo not given) here?
Answer: > 48 h

Question: Which half-life does the source give for `NC1=Nc2nc[nH]c2C(OCc2cnc3c(c2)OCO3)N1` (stereo not given) here?
Answer: > 48 h

Question: Which half-life does the source give for `NC1=NC(OCc2ccnc(Cl)c2)c2[nH]cnc2N1` (stereo not given) here?
Answer: > 48 h

Question: For `NC1=Nc2nc[nH]c2C(OCc2ccco2)N1` (stereo not given), which half-life is on record?
Answer: 0.38 h

Question: With `NC1=Nc2nc[nH]c2C(OCc2ccncc2)N1` (stereo not given) as the molecule, how does the half-life read?
Answer: > 48 h

Question: With `NC1=Nc2nc[nH]c2C(OCc2cnco2)N1` (stereo not given) as the molecule, how does the half-life read?
Answer: > 48 h

Question: With `NC1=NC(OCc2cccs2)c2[nH]cnc2N1` (stereo not given) as the molecule, how does the half-life read?
Answer: 0.67 h

Question: For `NC1=NC(OCc2cncc(Br)c2)c2[nH]cnc2N1` (stereo not given), which half-life is on record?
Answer: > 48 h

Question: For `NC1=NC(OCc2ccc[n+]([O-])c2)c2[nH]cnc2N1` (stereo not given), which half-life is on record?
Answer: > 48 h

Question: For `Nc1nc(OCc2ccccc2)c2[nH]cnc2n1` [6-O-BENZYLGUANINE], which half-life is on record?
Answer: > 48 h

Question: With `Cn1cncc1COC1N=C(N)Nc2[nH]cnc21` (stereo not given) as the molecule, how does the half-life read?
Answer: 0.19 h

Question: For `NC1=NC(OCc2cncs2)c2[nH]cnc2N1` (stereo not given), which half-life is on record?
Answer: > 48 h

Question: With `NC1=Nc2nc[nH]c2C(OCc2ccccn2)N1` (stereo not given) as the molecule, how does the half-life read?
Answer: > 48 h

Question: For `NC1=Nc2nc[nH]c2C(OCc2ccc(Br)s2)N1` (stereo not given), which half-life is on record?
Answer: 1.95 h

Molecular target: T1, Methylated-DNA--protein-cysteine methyltransferase
Test: O6-Alkylguanine-DNA Alkyltransferase-Inactivating Activity in Raji cells (Concentration of inactivator required to produce 50% reduction in alkyltransferase activity)
Format: cell-based
Summary of the method: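 Raji cells in RPMI + 10% horse serum, 10^6/mL, exposed to inactivator or DMSO vehicle for 2 h at 37 °C. Cells washed, sonicated in Tris-DTT-EDTA buffer pH 8.3 with leupeptin, PMSF added, debris spun out. Supernatant ATase measured by transfer of 3H-methyl from O6-methylguanine DNA substrate to protein; activity expressed as % of untreated controls.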

Question: For `NC1=Nc2nc[nH]c2C(OCc2ccc(Cl)nc2)N1` (stereo not given), which IC50 is on record?
Answer: 120 nM

Question: Which IC50 does the source give for `NC1=Nc2nc[nH]c2C(OCc2cccnc2)N1` (stereo not given) here?
Answer: 220 nM

Question: Which IC50 does the source give for `NC1=Nc2nc[nH]c2C(OCc2cnsc2)N1` (stereo not given) here?
Answer: 70 nM

Question: For `NC1=Nc2nc[nH]c2C(OCc2cnc3c(c2)OCO3)N1` (stereo not given), which IC50 is on record?
Answer: 90 nM

Question: With `NC1=NC(OCc2ccnc(Cl)c2)c2[nH]cnc2N1` (stereo not given) as the molecule, how does the IC50 read?
Answer: 50 nM

Question: For `NC1=Nc2nc[nH]c2C(OCc2ccco2)N1` (stereo not given), which IC50 is on record?
Answer: 120 nM

Question: With `NC1=Nc2nc[nH]c2C(OCc2ccncc2)N1` (stereo not given) as the molecule, how does the IC50 read?
Answer: 200 nM

Question: For `NC1=Nc2nc[nH]c2C(OCc2cnco2)N1` (stereo not given), which IC50 is on record?
Answer: 220 nM

Question: With `NC1=NC(OCc2cccs2)c2[nH]cnc2N1` (stereo not given) as the molecule, how does the IC50 read?
Answer: 30 nM

Question: Which IC50 does the source give for `NC1=NC(OCc2cncc(Br)c2)c2[nH]cnc2N1` (stereo not given) here?
Answer: 200 nM

Question: Which IC50 does the source give for `NC1=NC(OCc2ccc[n+]([O-])c2)c2[nH]cnc2N1` (stereo not given) here?
Answer: 5400 nM

Question: For `Cn1cncc1COC1N=C(N)Nc2[nH]cnc21` (stereo not given), which IC50 is on record?
Answer: 21000 nM

Question: With `NC1=NC(OCc2cncs2)c2[nH]cnc2N1` (stereo not given) as the molecule, how does the IC50 read?
Answer: 60 nM

Question: Which IC50 does the source give for `NC1=Nc2nc[nH]c2C(OCc2ccccn2)N1` (stereo not given) here?
Answer: 6000 nM

Question: With `NC1=Nc2nc[nH]c2C(OCc2ccc(Br)s2)N1` (stereo not given) as the molecule, how does the IC50 read?
Answer: 10 nM
